Results reported in the RNAGym collection of RNA variant scans (doi:10.1002/anie.201605470).

B1: Osa-1-4 twister ribozyme (parent)
chain: CCGCCUAACACUGCCAAUGCCGGUCCCAAGCCCGGAUAAAAGUGGAGGGGGCGG

Variants of: B1
Assay: self-cleavage, relative activity (ratio to wild type); higher = more cleavage; co-transcriptional
In short: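 In vitro transcription at 37 °C for 2 h allowed the twister ribozyme to cleave itself as it was made. Its 54-nucleotide Oryza sativa template had been synthesised with 97 % wild-type base and 1 % of each other base at the 48 positions downstream of the cleavage site. A template-switching oligonucleotide was used for reverse transcription, followed by PCR amplification and deep sequencing. Whether reads carried upstream sequence set the cleavage status, and relative activity is the fraction cleaved normalised to wild type.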

self-cleavage, 0.14:
CCGCCUAACACGUCCAAUGCCGGUCCCAAGCCCGGAUAAAAGUGGAGGGGGCGG [G13U U12G]

self-cleavage, 0.02:
CCGCCUAACACUCCCAAUGCCGGACCCAAGCCCGGAUAAAAGUGGAGGGGGCGG [G13C U24A]
CCGCCUAACACUUCCAAUGCCGGUCCCAAGCCCGGAUAAAAGUGGAGGGCGCGG [G13U G50C]
CCGCCUAACACUUCCAAUGCCGGUCCCAAGCCCAGAUAAAAGUGGAGGGGGCGG [G13U G34A]
CCGCCUAACACUCCCAAUGCCGGUCCCAAGCCCGGAUAAAAGUGGAGGGGGCUG [G13C G53U]
CCGCCUAACACUCCCAAUGCCGGUCCCAAGCCCGGAUAAAAGUGGAGGGGGCAG [G13C G53A]
CCGCCUAACACUUCCAAUGCCGGUCCCAAGCCCGGAUAAAAGUGGAGGGGACGG [G13U G51A]
CCGCCUAACACUUCCAAUGCCGGUCCCAAGCCCGGAUAAAAGUGGAGGGGUCGG [G13U G51U]
CCGCCUAACACUUCCAAUGCCGGUCCCAAGCCCGGAUAAAAGUGGAGGGGGCUG [G13U G53U]
CCGCCUAACACUCCCAAUGCCGGUCCCAAGCCCGGAUAAAAGUGGAGGGCGCGG [G13C G50C]
CCGCCUAACACUCCCAAUGCCGGUCCCAAGCCCGGAUAAAAGUGGAGGGUGCGG [G13C G50U]
CCGCCUAACACAUCCAAUGCCGGUCCCAAGCCCGGAUAAAAGUGGAGGGGGCGG [G13U U12A]
CCGCCUAACACUCCCAAUGCCGGUCCCAAGCCCGGAUAAAAGUGAAGGGGGCGG [G13C G45A]
CCGCCUAACACUUCCAAUGCCGGUCCCAAGCCCGGAUAAAAGUGGAAGGGGCGG [G13U G47A]
CCGCCUAACACUUCCAAUGCCGGUCCCAAGCCCGGAUAAAAGUGGAUGGGGCGG [G13U G47U]
CCGCCUAACACUUCCAAUGCCGAUCCCAAGCCCGGAUAAAAGUGGAGGGGGCGG [G13U G23A]
CCGCCUAACACUUCCAAUGCCGUUCCCAAGCCCGGAUAAAAGUGGAGGGGGCGG [G13U G23U]
CCGCCUAACACUUCCAAUGCCGGUCCCAAGCCCGGAUAAAAAUGGAGGGGGCGG [G13U G42A]

self-cleavage, 0.01:
CCGCCUAACACUUCCAAUGCCGGUCCCAACCCCGGAUAAAAGUGGAGGGGGCGG [G13U G30C]
CCGCCUAACACUUCCAAUGCCGGUCCCAAACCCGGAUAAAAGUGGAGGGGGCGG [G13U G30A]
CCGCCUAACACUUCCAAUGCCGGUCCCAAUCCCGGAUAAAAGUGGAGGGGGCGG [G13U G30U]
CCGCCUAACACUCCCAAUGCCGGGCCCAAGCCCGGAUAAAAGUGGAGGGGGCGG [G13C U24G]
CCGCCUAACACUCCCAAUGCCGGUCCCAAGCCCGGAUAAAAGUGGAGGGGGCCG [G13C G53C]
CCGCCUAACACUUCCAAUGCCGGUCCCAAGCCCGGAUAAAAGUGGAGGGGCCGG [G13U G51C]
CCGCCUAACACUUCCAAUGCCGGUCCCAAGCCCGGAUAAAAGUGGAGGGGGCCG [G13U G53C]
CCGCCUAACACUCCCAAUGCCGGUCCCAAGCCCGGAUAAAAGUGUAGGGGGCGG [G13C G45U]
CCGCCUAACACUCCCAAUGCCGGUCCCAAGCCCGGAUAAAAGUGCAGGGGGCGG [G13C G45C]
CCGCCUAACACUUCCAAUGCCGGUCCCAAGCCCGGAUAAAAGUGGAGAGGGCGG [G13U G48A]
CCGCCUAACACUUCCAAUGCCGGUCCCAAGCCCGGAUAAAAGUGGAGUGGGCGG [G13U G48U]
CCGCCUAACACUUCCAAUGCCGGUCCCAAGCCCGGAUAAAAGUGGAGCGGGCGG [G13U G48C]
CCGCCUAACACUUCCAAUGCCGGUCCCAAGCCCGGAUAAAAGUGGACGGGGCGG [G13U G47C]
CCGCCUAACACUUCCAAUGCCGGUCCCAAGCCCGGAUAAAAUUGGAGGGGGCGG [G13U G42U]
CCGCCUAACACUUCCAAUGCCGGUCCCAAGCCCGGAUAAAACUGGAGGGGGCGG [G13U G42C]
CCGCCUAACACUUCCAAUGCCGGUCCCAAGCCCGGAUAAAAGUGGAGGAGGCGG [G13U G49A]
CCGCCUAACACUUCCAAUGCCGGUCCCAAGCCCGGAUAAAAGUGGAGGUGGCGG [G13U G49U]

self-cleavage, 0.04:
CCGCCUAACACUUCCAAUGCCGGUCCCAAGCCCGGAUAAAAGUUGAGGGGGCGG [G13U G44U]

self-cleavage, 0.03:
CCGCCUAACACUCCCAAUGCCGGCCCCAAGCCCGGAUAAAAGUGGAGGGGGCGG [G13C U24C]
CCGCCUAACACUUCCAAUGCCGGUCCCAAGCCCGGAUAAAAGUAGAGGGGGCGG [G13U G44A]
CCGCCUAACACUUCCAAUGCCGGUCCCAAGCCCGGAUAAAAGUCGAGGGGGCGG [G13U G44C]
CCGCCUAACACUUCCAAUGCCGGUCCCAAGCCCGGAUAAAAGUGGAGGGAGCGG [G13U G50A]
CCGCCUAACACUUCCAAUGCCGGUCCCAAGCCCGGAUAAAAGUGGAGGGUGCGG [G13U G50U]
CCGCCUAACACUUCCAAUGCCGGUCCCAAGCCCUGAUAAAAGUGGAGGGGGCGG [G13U G34U]
CCGCCUAACACUUCCAAUGCCGGUCCCAAGCCCCGAUAAAAGUGGAGGGGGCGG [G13U G34C]
CCGCCUAACACUUCCAAUGCCGGUCCCAAGCCCGGAUAAAAGUGGAGGGGGCAG [G13U G53A]
CCGCCUAACACUCCCAAUGCCGGUCCCAAGCCCGGAUAAAAGUGGAGGGAGCGG [G13C G50A]
CCGCCUAACACUUCCAAAGCCGGUCCCAAGCCCGGAUAAAAGUGGAGGGGGCGG [G13U U18A]

self-cleavage, 0.05:
CCGCCUAACACCUCCAAUGCCGGUCCCAAGCCCGGAUAAAAGUGGAGGGGGCGG [G13U U12C]

self-cleavage, 0:
CCGCCUAACACUUCCAAUGCCGCUCCCAAGCCCGGAUAAAAGUGGAGGGGGCGG [G13U G23C]
